Test results: ChEMBL document CHEMBL1128436, “Synthesis and biological evaluation of a new series of sterols as potential hypocholesterolemic agents” (1995)
Activity calls are given as the source filed them. No cut-off for these calls is given here.

Key:
[1] = biological target: Low-density lipoprotein receptor (Homo sapiens) (UniProt P01130); test: Capability of derepressing the transcription of human Low density lipoprotein receptor promoter in the presence of 25-hydroxycholesterol in CHO cells by luciferase assay; NA= Not active within the test range 0-20 ug/mL; format: cell-based
Chain of Low-density lipoprotein receptor (Homo sapiens) (P01130 whole entry, the tested form may be a part): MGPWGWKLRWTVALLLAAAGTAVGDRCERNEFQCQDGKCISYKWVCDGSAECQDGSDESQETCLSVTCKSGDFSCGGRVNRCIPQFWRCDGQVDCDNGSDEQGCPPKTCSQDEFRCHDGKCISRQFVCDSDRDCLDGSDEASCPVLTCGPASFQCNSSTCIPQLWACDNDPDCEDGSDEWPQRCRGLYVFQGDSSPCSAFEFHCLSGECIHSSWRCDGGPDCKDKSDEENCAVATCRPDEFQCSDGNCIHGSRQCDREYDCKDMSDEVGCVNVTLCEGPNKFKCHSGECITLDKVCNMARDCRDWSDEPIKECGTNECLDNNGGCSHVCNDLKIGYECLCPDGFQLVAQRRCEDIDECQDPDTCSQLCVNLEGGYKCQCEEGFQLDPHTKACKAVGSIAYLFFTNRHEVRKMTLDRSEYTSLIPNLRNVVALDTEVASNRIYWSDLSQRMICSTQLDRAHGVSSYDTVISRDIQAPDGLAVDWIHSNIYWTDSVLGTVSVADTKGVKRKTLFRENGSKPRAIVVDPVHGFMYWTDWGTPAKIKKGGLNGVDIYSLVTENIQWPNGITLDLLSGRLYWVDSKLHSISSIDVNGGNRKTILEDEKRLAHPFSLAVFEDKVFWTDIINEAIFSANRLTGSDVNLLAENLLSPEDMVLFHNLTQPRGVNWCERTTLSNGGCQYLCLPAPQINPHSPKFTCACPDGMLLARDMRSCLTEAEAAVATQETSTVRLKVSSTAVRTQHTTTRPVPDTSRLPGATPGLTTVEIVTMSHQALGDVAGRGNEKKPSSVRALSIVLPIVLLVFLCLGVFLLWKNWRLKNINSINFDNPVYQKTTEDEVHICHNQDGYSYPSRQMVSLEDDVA
Procedure, shortened: (§1)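 Stably transfected CHO clone S27/B30 (LDL receptor promoter fused to firefly luciferase), grown to confluence (2-3 days, 37 °C, 5% CO2). Then 24 h in serum-free assay medium (DMEM/Ham's F-12 3:1, 0.5% bovine albumin) with 25-hydroxycholesterol 0.5 μg/mL plus compound at 0.30-20 μg/mL from ethanol stock, triplicate wells. Lysate luciferase peak light per μg protein (Coomassie). EC30 = concentration giving 30% rise over control. MA = % specific induction at 20 μg/mL.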

CHO [2] = test: Capability of derepressing the transcription of SV40 promoter in CHO cells by luciferase assay; NA= Not active within the test range 0-20 ug/mL; format: functional, cell-based; conditions: Cricetulus griseus
Procedure, shortened: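 Counter-screen in CHO clone SV40/LN9, with luciferase driven by the SV40 promoter. Confluent monolayers were given compound at 0.30-20 μg/mL for 24 h in serum-free albumin assay medium, triplicate wells. Lysates were read for luciferase peak luminescence, normalized to lysate protein.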

Cricetinae gen. sp. [3] = test: Total serum cholesterol level with relative to the control value (333(23)) in hamsters at a dose of 0.2% of diet for 1 week; format: functional, Cricetulus griseus
[4] = biological target: Low-density lipoprotein receptor (Homo sapiens) (UniProt P01130); test: Capability of derepressing the transcription of Low density lipoprotein receptor promoter in the presence of 25-hydroxycholesterol in CHO cells measured as maximum activity at 20 ug/mL; format: cell-based; procedure, shortened: as §1
[5] = biological target: Low-density lipoprotein receptor (Homo sapiens) (UniProt P01130); test: Capability of derepressing the transcription of human Low density lipoprotein receptor promoter in the presence of 25-hydroxycholesterol in CHO cells by luciferase assay; format: cell-based; procedure, shortened: as §1
Mesocricetus auratus [6] = species: Mesocricetus auratus; test: Serum cholesterol level change relative to the control value (333(23)) in hamsters at a dose of 0.2% of diet for 1 week
Cricetinae gen. sp. [7] = test: Total serum cholesterol level with relative to the control value (366(24)) in hamsters at a dose of 0.2% of diet for 1 week; format: functional, Cricetulus griseus
Mesocricetus auratus [8] = species: Mesocricetus auratus; test: Serum cholesterol level change relative to the control value (366(24)) in hamsters at a dose of 0.2% of diet for 1 week
CHO [9] = test: In vitro [1-14C]-acetate]-cholesterol biosynthesis inhibition assay (14CACBI) in CHO cells; neg = Negative :no effect on biosynthesis of cholesterol; format: functional, cell-based; conditions: Cricetulus griseus
Procedure, shortened: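 Confluent CHO cells in replicate 100 mm dishes were held 20 h in assay medium without 25-hydroxycholesterol, with ethanol vehicle (0.5% v/v) or compound at 20 μg/mL. [1-14C]acetate was then added (final 1 μCi/mL) for 4 h more. Cells were scraped and sonicated, lipids separated, and the cholesterol band scraped and counted by scintillation.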

SMILES | EC30 [1] | Activity (CHO [2]) | MA [4] | EC30 [5] | other results
CC(C)CCC[C@@H](C)[C@H]1CC[C@H]2[C@@H]3CCC4[C@H](Cc5ccc(CO)cc5)[C@H](O)CC[C@]4(C)[C@H]3CC[C@]12C (stereo partly specified) | inactive | – | – | – | –
C=C(C)C[C@H]1C2CC[C@H]3[C@@H]4CC[C@H]([C@H](C)CC[C@@H](CC)C(C)C)[C@@]4(C)CC[C@@H]3[C@@]2(C)CC[C@H]1O (stereo partly specified) | – | inactive | 165% | 3.1 µM | Total cholesterol (Cricetinae gen. sp. [3]): 196 mg/dL; Relative change (Mesocricetus auratus [6]): -41%
CC(C)CCC[C@@H](C)[C@H]1CC[C@H]2[C@@H]3CCC4[C@H](C/C=C/CO)[C@H](O)CC[C@]4(C)[C@H]3CC[C@]12C (stereo partly specified) | inactive | – | – | – | –
CC(C)CCC[C@@H](C)[C@H]1CC[C@H]2[C@@H]3CCC4[C@H](Cc5ccc(F)cc5)[C@H](O)CC[C@]4(C)[C@H]3CC[C@]12C (stereo partly specified) | – | inactive | 80% | 17 µM | Total cholesterol (Cricetinae gen. sp. [7]): 181 mg/dL; Relative change (Mesocricetus auratus [8]): -50%
CC/C=C/C[C@H]1C2CC[C@H]3[C@@H]4CC[C@H]([C@H](C)CCCC(C)C)[C@@]4(C)CC[C@@H]3[C@@]2(C)CC[C@H]1O (stereo partly specified) | inactive | – | – | – | –
CC(C)CCC[C@@H](C)[C@H]1CC[C@H]2[C@@H]3CCC4[C@H](Cc5cccc(F)c5)[C@H](O)CC[C@]4(C)[C@H]3CC[C@]12C (stereo partly specified) | inactive | – | – | – | –
CC(C)CCC[C@@H](C)[C@H]1CC[C@H]2[C@@H]3CCC4[C@H](Cc5ccc(C#N)cc5)[C@H](O)CC[C@]4(C)[C@H]3CC[C@]12C (stereo partly specified) | – | inactive | 55% | 9.9 µM | –
C=CC[C@@H]1C(=O)CC[C@]2(C)[C@H]3CC[C@]4(C)[C@@H]([C@H](C)CCCC(C)C)CC[C@H]4[C@@H]3CC[C@@H]12 | inactive | – | – | – | Total cholesterol (Cricetinae gen. sp. [7]): 267 mg/dL; Relative change (Mesocricetus auratus [8]): -27%
Cc1cccc(C[C@H]2C3CC[C@H]4[C@@H]5CC[C@H]([C@H](C)CCCC(C)C)[C@@]5(C)CC[C@@H]4[C@@]3(C)CC[C@H]2O)c1 (stereo partly specified) | inactive | – | – | – | –
CC(C)CCC[C@@H](C)[C@H]1CC[C@H]2[C@@H]3CCC4[C@H](C/C=C/Cl)[C@H](O)CC[C@]4(C)[C@H]3CC[C@]12C (stereo partly specified) | – | inactive | 169% | 2 µM | Activity (CHO [9]): Negative; Total cholesterol (Cricetinae gen. sp. [3]): 185 mg/dL; Relative change (Mesocricetus auratus [6]): -44%
CCCC[C@H]1C2CC[C@H]3[C@@H]4CC[C@H]([C@H](C)CCCC(C)C)[C@@]4(C)CC[C@@H]3[C@@]2(C)CC[C@H]1O (stereo partly specified) | – | inactive | 88% | 20 µM | –
C=CC[C@H]1C2CC[C@H]3[C@@H]4CC[C@H]([C@H](C)CC[C@@H](CC)C(C)C)[C@@]4(C)CC[C@@H]3[C@@]2(C)CC[C@H]1O (stereo partly specified) | – | inactive | 95% | 8.2 µM | Total cholesterol (Cricetinae gen. sp. [3]): 217 mg/dL; Relative change (Mesocricetus auratus [6]): -35%
C=C(C)C[C@H]1C2CC[C@H]3[C@@H]4CC[C@H]([C@H](C)CCCC(C)C)[C@@]4(C)CC[C@@H]3[C@@]2(C)CC[C@H]1O (stereo partly specified) | – | inactive | 124% | 2.8 µM | –
COC(=O)c1ccc(C[C@H]2C3CC[C@H]4[C@@H]5CC[C@H]([C@H](C)CCCC(C)C)[C@@]5(C)CC[C@@H]4[C@@]3(C)CC[C@H]2O)cc1 (stereo partly specified) | – | inactive | 48% | 14 µM | –
C=CC[C@@H]1C[C@@]2(C)C(CC[C@H]3[C@@H]4CC[C@H]([C@H](C)CCCC(C)C)[C@@]4(C)CC[C@@H]32)[C@H](CC=C)[C@@H]1O (stereo partly specified) | inactive | – | – | – | –
C=C[C@H]1C2CC[C@H]3[C@@H]4CC[C@H]([C@H](C)CCCC(C)C)[C@@]4(C)CC[C@@H]3[C@@]2(C)CC[C@H]1O (stereo partly specified) | inactive | – | – | – | –
C=CC[C@@H]1[C@H]2CC[C@@H]3[C@H](CC[C@]4(C)[C@@H]([C@H](C)CCCC(C)C)CC[C@@H]34)[C@@]2(C)CC[C@@H]1O | inactive | – | – | – | –
CC(C)CCC[C@@H](C)[C@H]1CC[C@H]2[C@@H]3CCC4[C@H](Cc5ccc(Cl)cc5)[C@H](O)CC[C@]4(C)[C@H]3CC[C@]12C (stereo partly specified) | – | inactive | 63% | 42 µM | –
C#CC[C@H]1C2CC[C@H]3[C@@H]4CC[C@H]([C@H](C)CCCC(C)C)[C@@]4(C)CC[C@@H]3[C@@]2(C)CC[C@H]1O (stereo partly specified) | inactive | – | – | – | –
C=C(Cl)C[C@H]1C2CC[C@H]3[C@@H]4CC[C@H]([C@H](C)CCCC(C)C)[C@@]4(C)CC[C@@H]3[C@@]2(C)CC[C@@H]1O (stereo partly specified) | inactive | – | – | – | –
C/C=C(\C)C[C@H]1C2CC[C@H]3[C@@H]4CC[C@H]([C@H](C)CCCC(C)C)[C@@]4(C)CC[C@@H]3[C@@]2(C)CC[C@H]1O (stereo partly specified) | – | inactive | 72% | 18 µM | –

SMILES | EC30 [1] | Activity (CHO [2]) | MA [4] | EC30 [5] | other results
C=CC[C@H]1C[C@H]2[C@@H]3CC[C@H]([C@H](C)CCCC(C)C)[C@@]3(C)CC[C@@H]2[C@@]2(C)CC[C@@H](O)CC12 (stereo partly specified) | inactive | – | – | – | –
CC(C)CCC[C@@H](C)[C@H]1CC[C@H]2[C@@H]3CC[C@H]4CC(=O)CC[C@]4(C)[C@H]3CC[C@]12C | inactive | – | – | – | –
CC(C)CCC[C@@H](C)[C@H]1CC[C@H]2[C@@H]3CCC4[C@H](Cc5ccc(C=O)cc5)[C@H](O)CC[C@]4(C)[C@H]3CC[C@]12C (stereo partly specified) | inactive | – | – | – | –
CC(C)CCC[C@@H](C)[C@H]1CC[C@H]2[C@@H]3CCC4[C@H](Cc5ccc(OCc6ccccc6)cc5)[C@H](O)CC[C@]4(C)[C@H]3CC[C@]12C (stereo partly specified) | inactive | – | – | – | –
C/C=C\C[C@H]1C2CC[C@H]3[C@@H]4CC[C@H]([C@H](C)CCCC(C)C)[C@@]4(C)CC[C@@H]3[C@@]2(C)CC[C@H]1O (stereo partly specified) | – | inactive | 72% | 26 µM | –
CC(C)CCC[C@@H](C)[C@H]1CC[C@H]2[C@@H]3CCC4[C@H](Cc5cccc(F)c5F)[C@H](O)CC[C@]4(C)[C@H]3CC[C@]12C (stereo partly specified) | inactive | – | – | – | –
C=C(Br)C[C@H]1C2CC[C@H]3[C@@H]4CC[C@H]([C@H](C)CCCC(C)C)[C@@]4(C)CC[C@@H]3[C@@]2(C)CC[C@H]1O (stereo partly specified) | – | inactive | 131% | 3.2 µM | –
C=CC[C@H]1[C@H](O)CC[C@@]2(C)[C@@H]1CC[C@@H]1[C@@H]2CC[C@]2(C)[C@@H]([C@H](C)CCCC(C)C)CC[C@@H]12 | inactive | – | – | – | –
CC(C)CCC[C@@H](C)[C@H]1CC[C@H]2[C@@H]3CCC4[C@H](Cc5ccc(Cl)c(Cl)c5)[C@H](O)CC[C@]4(C)[C@H]3CC[C@]12C (stereo partly specified) | inactive | – | – | – | –
CC(C)CCC[C@@H](C)[C@H]1CC[C@H]2[C@@H]3CCC4[C@H](Cc5ccc(C(=O)O)cc5)[C@H](O)CC[C@]4(C)[C@H]3CC[C@]12C (stereo partly specified) | inactive | – | – | – | –
C=CC[C@@H]1C[C@H]2[C@@H]3CC[C@H]([C@H](C)CCCC(C)C)[C@@]3(C)CC[C@@H]2[C@@]2(C)CC[C@@H](O)CC12 (stereo partly specified) | inactive | – | – | – | –
C=CC[C@@H]1C[C@@]2(C)C(CC[C@H]3[C@@H]4CC[C@H]([C@H](C)CCCC(C)C)[C@@]4(C)CC[C@@H]32)C[C@H]1O (stereo partly specified) | inactive | – | – | – | –
CC(C)CCC[C@@H](C)[C@H]1CC[C@H]2[C@@H]3CCC4[C@H](Cc5ccc(C(F)(F)F)cc5)[C@H](O)CC[C@]4(C)[C@H]3CC[C@]12C (stereo partly specified) | – | inactive | 58% | 12 µM | –
CC(C)CCC[C@@H](C)[C@H]1CC[C@H]2[C@@H]3CCC4[C@H](Cc5cccc(I)c5)[C@H](O)CC[C@]4(C)[C@H]3CC[C@]12C (stereo partly specified) | – | – | – | – | MA [1]: inactive
CC(C)=CC[C@H]1C2CC[C@H]3[C@@H]4CC[C@H]([C@H](C)CCCC(C)C)[C@@]4(C)CC[C@@H]3[C@@]2(C)CC[C@H]1O (stereo partly specified) | inactive | – | – | – | –
CC(C)CCC[C@@H](C)[C@H]1CC[C@H]2[C@@H]3CC[C@H]4[C@H](Cc5ccccc5)C(=O)CC[C@]4(C)[C@H]3CC[C@]12C | – | – | – | – | Total cholesterol (Cricetinae gen. sp. [7]): 312 mg/dL; Relative change (Mesocricetus auratus [8]): -15%
COc1ccc(C[C@H]2C3CC[C@H]4[C@@H]5CC[C@H]([C@H](C)CCCC(C)C)[C@@]5(C)CC[C@@H]4[C@@]3(C)CC[C@H]2O)cc1 (stereo partly specified) | inactive | – | – | – | –
CC(C)CCC[C@@H](C)[C@H]1CC[C@H]2[C@@H]3CCC4[C@H](Cc5ccc(F)cc5F)[C@H](O)CC[C@]4(C)[C@H]3CC[C@]12C (stereo partly specified) | inactive | – | – | – | –
CC(C)CCC[C@@H](C)[C@H]1CC[C@H]2[C@@H]3CCC4[C@H](Cc5ccccc5F)[C@H](O)CC[C@]4(C)[C@H]3CC[C@]12C (stereo partly specified) | inactive | – | – | – | –
CC(C)CCC[C@@H](C)[C@H]1CC[C@H]2[C@@H]3CCC4[C@H](C/C=C/c5ccccc5)[C@H](O)CC[C@]4(C)[C@H]3CC[C@]12C (stereo partly specified) | inactive | – | – | – | –
C=CC[C@H]1C2CC[C@H]3[C@@H]4CC[C@H]([C@H](C)CCCC(C)(C)O)[C@@]4(C)CC[C@@H]3[C@@]2(C)CC[C@H]1O (stereo partly specified) | – | – | 111% | 9.4 µM | –
